From PMC3277286 (Journal of Medicinal Chemistry, 2012) come the findings set out here.

Molecules are shown by their SMILES.

For test [1], the target named is T1, human ΔF508-CFTR (Homo sapiens, UniProt P13569, DEL508-508). The format is cell-based. The settings on record: summary in text of corrector and potentiator assays in ΔF508-CFTR FRT cells. An outline of the steps: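 FRT cells coexpressing human ΔF508-CFTR and YFP-H148Q/I152L were grown 18–24 h at 37 °C, then rescued 18–24 h at 27 °C. After a PBS wash, they got 20 μM forskolin with test compound (0–50 μM final, eight concentrations) for 10 min. I⁻ influx was recorded over 2 s baseline plus 12 s after iodide addition, rate by exponential regression. Controls were DMSO and genistein. Runs were in triplicate; EC50/Vmax came from a 4-parameter logistic fit.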

Test [2] has as its target T1, human ΔF508-CFTR. Put plainly: ΔF508-CFTR corrector activity, fluorescence plate-reader iodide influx assay. As to conditions: summary in text of corrector and potentiator assays in ΔF508-CFTR FRT cells. It is filed as cell-based. An outline of the steps:
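FRT cells stably coexpressing human ΔF508-CFTR and YFP-H148Q/I152L were grown 24 h at 37 °C, then given test compound for 16–20 h at eight concentrations (maximum 25 μM). After a PBS wash, they got 20 μM forskolin plus 50 μM genistein for 20 min. Iodide influx was read as YFP quenching after Cl-to-I replacement (137 mM), fitted exponentially. Runs were in triplicate; EC50/Vmax came from a 4-parameter logistic fit.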

For the compound `Cc1cc(C)c2cc(C#N)c(NCCNC(=O)c3ccccn3)nc2c1` [CoPo 16, N-(2-((3-Cyano-5,7-dimethylquinolin-2-yl)amino)ethyl)picolinamide], the “Activity class from function studies (potentiator)” value (“Activity class … (potentiator)” below) in test [1] is listed as “potentiator-only activity”.

With `Cc1cc(C)c2cc(C#N)c(NCCNC(=O)c3ccccc3)nc2c1` [CoPo 19, N-(2-((3-Cyano-5,7-dimethylquinolin-2-yl)amino)ethyl)benzamide], the “Activity class … (potentiator)” value in test [1] is given as “potentiator-only activity”.

Take `Cc1cc(C)c2cc(C#N)c(NCCNC(=O)c3cnccn3)nc2c1` [CoPo 22, N-(2-((3-Cyano-5,7-dimethylquinolin-2-yl)amino)ethyl)pyrazine-2-carboxamide]: the “Activity class from function studies (corrector / dual)” value in test [2] is recorded as “corrector-only activity”.

Consider `COc1ccccc1C(=O)NCCCNc1nc2cc(C)cc(C)c2cc1C#N` [CoPo 31, N-(3-(3-Cyano-5,7-dimethylquinolin-2-ylamino)propyl)-2-methoxybenzamide], for which the “Activity class … (potentiator)” value in test [1] is on record as “potentiator-only activity”.

For the compound `Cc1cc(C)c2cc(C#N)c(NCCCNC(=O)c3ccccn3)nc2c1` [CoPo 34, N-(3-(3-Cyano-5,7-dimethylquinolin-2-ylamino)propyl)picolinamide], the “Activity class … (potentiator)” value in test [1] is “potentiator-only activity”.
